Several values for one entry are separate records, joined by “and”; a condition that tells them apart may be missing. Identical values can stand only once.
How the values were obtained:
Type in all cases: in vivo, patients with advanced cancer
[1] = Safety: adverse events by NCI-CTCAE v3.0
In short: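 Patients with advanced cancer took the oral kinase inhibitor at 400 mg bid, continuously, in 28-day cycles. Safety, including laboratory tests, was checked at screening, at baseline and on day 1 of each cycle. Treatment-emergent AEs were graded by NCI-CTCAE v3.0 for incidence, severity, seriousness and drug relationship, and summarized descriptively for all patients with ≥1 dose.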

[2] = QT/QTc interval on 12-lead Holter ECG
Efficacy: tumor response = experiment: Efficacy: tumor response
In short: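 Adults with advanced cancer took the oral multitargeted kinase inhibitor at 400 mg bid, continuously, in 28-day cycles until progression or intolerance. Tumors were measured at screening and every 2 cycles and assessed locally by RECIST. Patients with ≥1 dose were included; patients were evaluable if radiologically re-evaluated or if they stopped for death or progression before re-evaluation. Descriptive statistics were used, with Kaplan–Meier for PFS.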

[3] = Left ventricular ejection fraction; conditions: for Mean (SD) change from baseline in LVEF(%): sorafenib 400 mg bid
[4] = over 12-h period, Day 1 of cycle 2
[5] = over 12-h period, Day 1 of cycle 2, listed as Sorafenib

Compound: CNC(=O)c1cc(Oc2ccc(NC(=O)Nc3ccc(Cl)c(C(F)(F)F)c3)cc2)ccn1 [sorafenib]
- Diarrhea, drug-related, Grade ≥3 ([1]; N = 53): 1 (2) n (%)
- Diarrhea, drug-related, all grades ([1]; N = 53): 15 (28) n (%)
- Fatigue, drug-related, Grade ≥3 ([1]; N = 53): 1 (2) n (%)
- Fatigue, drug-related, all grades ([1]; N = 53): 8 (15) n (%)
- Hand-foot skin reaction, drug-related, Grade ≥3 ([1]; N = 53): 6 (11) n (%)
- Hand-foot skin reaction, drug-related, all grades ([1]; N = 53): 16 (30) n (%)
- Hypertension, drug-related, Grade ≥3 ([1]; N = 53): 1 (2) n (%)
- Hypertension, drug-related, all grades ([1]; N = 53): 6 (11) n (%)
- Mucositis, drug-related, Grade ≥3 ([1]; N = 53): 1 (2) n (%)
- Mucositis, drug-related, all grades ([1]; N = 53): 8 (15) n (%)
- Nausea, drug-related, Grade ≥3 ([1]; N = 53): 0 (0) n (%)
- Nausea, drug-related, all grades ([1]; N = 53): 7 (13) n (%)
- Pain, extremity—limb, drug-related, Grade ≥3 ([1]; N = 53): 0 (0) n (%)
- Pain, extremity—limb, drug-related, all grades ([1]; N = 53): 12 (23) n (%)
- Patients discontinued from the study because of AEs ([1]; N = 53): Seven
- Patients with dose reductions ([1]; N = 53): 43.4%
- Patients with dose reductions because of treatment-emergent AEs ([1]; N = 53): 32.1%
- Patients with drug-related treatment-emergent serious AEs ([1]; N = 53): 4%
- Patients with treatment interruptions ([1]; N = 53): 75.5%
- Patients with treatment interruptions because of treatment-emergent AEs ([1]; N = 53): 43.4%
- Rash/desquamation, drug-related, Grade ≥3 ([1]; N = 53): 3 (6) n (%)
- Rash/desquamation, drug-related, all grades ([1]; N = 53): 20 (38) n (%)
- Sensory neuropathy, drug-related, Grade ≥3 ([1]; N = 53): 0 (0) n (%)
- Sensory neuropathy, drug-related, all grades ([1]; N = 53): 7 (13) n (%)
- Any drug-related adverse event, Grade ≥3 ([1]; N = 53, sorafenib 400 mg bid): 16 n (%) and 16 (30) n (%)
- Any drug-related adverse event, all grades ([1]; N = 53, sorafenib 400 mg bid): 43 n (%) and 43 (81) n (%)
- Deaths during the study or within 30 days of the last dose ([1]; all secondary to disease progression, considered unrelated to study drug): Seven
- Discontinuations because of drug-related AEs ([1]; of the patients discontinued because of AEs): 3 patients
- Mean (SD) change from baseline in QTcB ([2]; 2 h post-dose, Day 1 of cycle 2): 0.5 (18.0) ms
- Mean (SD) change from baseline in QTcB ([2]; 4 h post-dose, Day 1 of cycle 2): 2.0 (20.2) ms
- Mean (SD) change from baseline in QTcB ([2]; 6 h post-dose, Day 1 of cycle 2): 1.6 (17.3) ms
- Mean (SD) change from baseline in QTcB ([2]; 8 h post-dose, Day 1 of cycle 2): 0.2 (16.1) ms
- Mean (SD) change from baseline in QTcB ([2]; 12 h post-dose, Day 1 of cycle 2): 2.9 (17.2) ms
- Mean (SD) change from baseline in QTcB ([2]; Pre-dose, Day 1 of cycle 2): 1.1 (18.3) ms
- Patients with a QTcB or QTcF value >500 ms ([2]; at any time during the study): No patient
- Mean (SD) change from baseline in QTcB ([2]; at t max, Day 1 of cycle 2): 4.2 ms and 4 ms
- Mean (SD) change from baseline in QTcB ([2]; at t max, Day 1 of cycle 2, listed as Sorafenib): 4.2 (19.2) ms
- Patients with a ≥60-ms change from baseline in QTcB or QTcF ([2]; during the study): no patient
- Mean (SD) maximal change from baseline in QT [2, 4]: 32.9 (24.1) ms
- Mean (SD) maximal change from baseline in QTcB [2, 4]: 16.4 ms and 16 ms
- Mean (SD) maximal change from baseline in QTcF [2, 4]: 19.8 ms and 20 ms
- Mean (SD) maximal change from baseline in QTcB [2, 5]: 16.4 (15.3) ms
- Mean (SD) maximal change from baseline in QTcF [2, 5]: 19.8 (14.4) ms
- Mean increases from baseline by time point, QTcB (range) ([2]; over 12 h, after 1 cycle): 0.2 to 2.9 ms
- Mean increases from baseline by time point, QTcF (range) ([2]; over 12 h, after 1 cycle): 4.2 to 5.8 ms
- QTcF value, individual patient ([2]; patient with maximum prolongation, after 1 cycle, baseline 396.7 ms): 446.3 ms
- PD as best response (Efficacy: tumor response; 48 patients evaluable for tumor response, RECIST): 27%
- Patients alive (censored) at time of analysis (Efficacy: tumor response; ITT population (n = 53)): 87%
- Patients who had died by the time of analysis (Efficacy: tumor response; ITT population (n = 53)): 13%
- Median PFS (Efficacy: tumor response; ITT population (n = 53), 95% CI 2.8–6.4 months): 4.1 months
- Median overall survival (Efficacy: tumor response; ITT population (n = 53), censored data): not estimable
- LVEF measurement, individual patient ([3]; RCC patient with diabetes (baseline 67%), Day 1 of cycle 3, MUGA scan): 42.2%
- LVEF measurement, individual patient ([3]; RCC patient with diabetes (baseline 67%), repeat MUGA scan (+16 days)): 50%
- Mean (SD) change from baseline in LVEF(%) ([3]; primary analysis population, Day 1 of cycle 3 (after 2 cycles)): −0.8 (±8.6) LVEF(%) and −0.8 LVEF(%)
- Mean (SD) change from baseline in LVEF(%) ([3]; primary analysis population, Day 1 of cycle 3 (after 2 cycles), listed as Sorafenib): −0.8 (8.6) LVEF(%)
- Mean (SD) change from baseline in LVEF(%) ([3]; primary analysis population, Day 1 of cycle 5 (after 4 cycles)): −1.2 (±7.8) LVEF(%) and −1.2 LVEF(%)
- Mean (SD) change from baseline in LVEF(%) ([3]; primary analysis population, Day 1 of cycle 5 (after 4 cycles), listed as Sorafenib): −1.2 (7.8) LVEF(%)
- Patients with decrease from baseline of ≥10 LVEF(%) ([3]; primary group, after 2 cycles): 12.9% and 13%
- Patients with decrease from baseline of ≥10 LVEF(%) ([3]; primary group, after 4 cycles): 4%
- Mean decline in LVEF(%) ([3]; primary patient group (n = 24), after 4 cycles): 1.2 LVEF(%)
- Mean (SD) change from baseline in LVEF(%) ([3]; secondary analysis population, Day 1 of cycle 3 (after 2 cycles)): −1.0 (8.5) LVEF(%)
- Mean (SD) change from baseline in LVEF(%) ([3]; secondary analysis population, Day 1 of cycle 5 (after 4 cycles)): −1.4 (9.4) LVEF(%)
- Patients with decrease from baseline of ≥10 LVEF(%) ([3]; secondary group, after 2 cycles): 12.0%
- Patients with decrease from baseline of ≥10 LVEF(%) ([3]; secondary group, after 4 cycles): 7.1%
- Mean decline in LVEF(%) ([3]; secondary patient group (n = 14), after 4 cycles): 1.4 LVEF(%)
- Mean decline in LVEF(%) ([3]; secondary patient group (n = 25), after 2 cycles): 1.0 LVEF(%)
- Largest individual decrease in ejection fraction ([3]; single patient without clinical signs of CHF): −24.8 LVEF[%]
- LVEF measurement, individual patient ([3]; thymic cancer patient (baseline 72%), repeat ECHO scan (+3 days)): 60–65%

Source: PMC3064895 (Cancer Chemotherapy and Pharmacology, 2010)
